The values that follow come from ChEMBL document CHEMBL4004786, “Nanomolar Antimalarial Agents against Chloroquine-Resistant Plasmodium falciparum from Medicinal Plants and Their Structure-Activity Relationships” (J Nat Prod, 2017).

A value given as a limit tells only on which side of the number the result lay.

A word on the IC50: it is the concentration at which inhibition is half-maximal.

The test system of one data set is Plasmodium falciparum. The experiment in a line: Antimalarial activity against chloroquine-resistant Plasmodium falciparum Dd2 assessed as parasite growth inhibition after 72 hrs by SYBR Green 1 assay. The class given is functional. The settings on record: Dd2, 72 h. The procedure, abridged:
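Viability was read by SYBR Green I DNA quantitation and normalized to DMSO-treated untreated controls. IC50 came from nonlinear regression, averaging at least three independent experiments run in triplicate, with standard deviations.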

The next data set relates to WI-38. The experiment in a line: Cytotoxicity against human WI38 cells after 24 hrs by resazurin assay. The settings on record: WI-38, 24 h. Background: Resazurin is reduced to fluorescent resorufin, in cell work by metabolically active cells.
A short description of data set [1]: Selectivity index, ratio of IC50 for human WI38 cells to IC50 for chloroquine-resistant Plasmodium falciparum Dd2. The class given is toxicity. The note with it: read-out: Ratio IC50.

As for `CO[C@]12OC(=O)C(C)=C1C1=C3[C@](C)([C@@H]4C[C@@H]4[C@@]3(O)C[C@@H]3[C@]14OC(=O)C1=C4C[C@H]4[C@](O)(COC(=O)/C(C)=C/COC(=O)CCC(=O)OC1)[C@H]1C[C@H]1[C@]34C)[C@H]2O`, the concentration for half-maximal inhibition (IC50) with Plasmodium falciparum was more than 25000 nM.

Take `C=C1[C@H]2C[C@H]2[C@@]2(C)[C@H]1[C@@H](OC(C)=O)C1=C(C)C(=O)O[C@@]13C1=C4[C@](C)([C@@H]5C[C@@H]5[C@@]4(O)C[C@H]32)[C@@H](O)C(=O)/C1=C(/C)C(=O)OC`: the half-inhibitory concentration (IC50) in the data set with Plasmodium falciparum is more than 25000 nM.

Take `COC(=O)/C(C)=C1\C(=O)[C@H](O)[C@]2(C)C3=C(C[C@@H]4[C@]5(OC(=O)C(CO)=C5C[C@H]5[C@H](COC(C)=O)[C@H]6C[C@H]6[C@]45C)[C@H]31)[C@H]1C[C@H]12`: the IC50 with Plasmodium falciparum turned out to be 580 nM.

As to `COC(=O)CCC(=O)OCC1=C2C[C@H]3[C@](O)(COC(=O)/C=C(\C)C=O)[C@H]4C[C@H]4[C@]3(C)[C@@H]3CC4=C5[C@H](/C(=C(\C)C(=O)OC)C(=O)[C@H](O)[C@@]5(C)[C@@H]5C[C@H]45)[C@]23OC1=O`, the results for the IC50 in the data set on WI-38 and with Plasmodium falciparum were 8840 nM and 5.2 nM, respectively. The selectivity ratio in data set [1] worked out at 1700.

`COC(=O)CCC(=O)OCC1=C2C[C@H]3[C@](O)(COC(=O)/C=C(\C)CO)[C@H]4C[C@H]4[C@]3(C)[C@@H]3C=C4C5=C(C6=C(C)C(=O)O[C@]6(O)[C@H](O)[C@@]5(C)[C@@H]5C[C@H]45)[C@]23OC1=O`: the IC50 with Plasmodium falciparum worked out at 198 nM.

Turning to `COC(=O)/C(C)=C1\C(=O)[C@H](O)[C@]2(C)C3=C(C[C@@H]4[C@]5(OC(=O)C(CO)=C5C[C@H]5[C@](O)(CO)[C@H]6C[C@H]6[C@]45C)[C@H]31)[C@H]1C[C@H]12`, in the data set on Plasmodium falciparum, the half-inhibitory concentration (IC50) turned out to be 4600 nM.

As to `C=C1[C@H]2C[C@H]2[C@@]2(C)[C@H]1[C@@H](OC(C)=O)C1=C(C)C(=O)O[C@@]13C1=C4[C@@](C)(C(=O)[C@@]5(O)OC(=O)C(C)=C15)[C@@H]1C[C@@H]1[C@@]4(O)C[C@H]32`, the concentration for half-maximal inhibition (IC50) in the data set with Plasmodium falciparum was more than 25000 nM.

Consider `C=C1[C@H]2C[C@H]2[C@@]2(C)[C@H]1[C@@H](OC(C)=O)C1=C(C)C(=O)O[C@@]13C1=C4[C@](O)(C[C@H]32)[C@H]2C[C@H]2[C@]4(C)CC(=O)/C1=C(/C)C(=O)OC`, for which the IC50 with Plasmodium falciparum was more than 25000 nM.

Turning to `COC(=O)/C(C)=C1\C(=O)[C@H](O)[C@]2(C)C3=C(C[C@@H]4[C@]5(OC(=O)C(CO)=C5C[C@H]5[C@](O)(COC(=O)C=C(C)C)[C@H]6C[C@H]6[C@]45C)[C@H]31)[C@H]1C[C@H]12`, the IC50 in the data set with Plasmodium falciparum is 211 nM.

As to `COC(=O)/C(C)=C1\C(=O)[C@H](O)[C@]2(C)C3=C1[C@]14OC(=O)C(C)=C1C[C@H]1[C@](O)(CO)[C@H]5C[C@H]5[C@]1(C)[C@@H]4C[C@]3(OO)[C@H]1C[C@H]12`, the IC50 with Plasmodium falciparum was 5300 nM.

Consider `C=C1C(=O)O[C@]23C4=C5C(=O)[C@H](O)[C@]6(C)C4=C(C[C@H]2[C@]2(C)C(C[C@]13[C@]5(C)C(=O)OC)[C@](O)(COC(=O)/C(C)=C/C)[C@H]1C[C@H]12)[C@H]1C[C@H]16` (stereo partly drawn), for which the IC50 with Plasmodium falciparum came to 4700 nM.

Take `COC(=O)/C(C)=C1\C(=O)[C@H](O)[C@]2(C)C3=C1[C@]14OC(=O)C5=C1C[C@H]1[C@](O)(COC(=O)/C(C)=C/COC(=O)CCC(=O)OC5)[C@H]5C[C@H]5[C@]1(C)[C@@H]4C[C@]3(O)[C@H]1C[C@H]12`: the IC50 with Plasmodium falciparum is more than 25000 nM.

For the compound `COC(=O)CCC(=O)OCC1=C2C[C@H]3[C@](O)(COC(=O)/C=C(\C)CO)[C@H]4C[C@H]4[C@]3(C)[C@@H]3C[C@@]4(OO)C5=C(/C(=C(\C)C(=O)OC)C(=O)[C@H](O)[C@@]5(C)[C@@H]5C[C@@H]54)[C@]23OC1=O`, the IC50 is more than 100000 nM in the data set on WI-38 and 43 nM with Plasmodium falciparum.

As for `COC(=O)/C(C)=C1\C(=O)[C@H](O)[C@]2(C)C3=C(C[C@@H]4[C@]5(OC(=O)C(CO)=C5C[C@H]5[C@H](CO)[C@H]6C[C@H]6[C@]45C)[C@H]31)[C@H]1C[C@H]12`, the IC50 with Plasmodium falciparum came to 11400 nM.

On to `COC(=O)CCC(=O)OCC1=C2C[C@H]3[C@](O)(COC(=O)/C=C(\C)CO)[C@H]4C[C@H]4[C@]3(C)[C@@H]3C[C@@]4(OO)C5=C(C6=C(C)C(=O)O[C@]6(O)[C@H](O)[C@@]5(C)[C@@H]5C[C@@H]54)[C@]23OC1=O`, for which the concentration for half-maximal inhibition (IC50) in the data set with Plasmodium falciparum stood at 94 nM.

As to `C[C@@]12C=C3OC(=O)C(CO)=C3C[C@H]1[C@@H](CO)[C@H]1C[C@H]12`, the IC50 in the data set with Plasmodium falciparum was more than 25000 nM.

Regarding `COC(=O)/C(C)=C1\C(=O)[C@H](O)[C@]2(C)C3=C(C[C@@H]4[C@]5(OC(=O)C(CO)=C5C[C@H]5[C@](O)(COC(=O)/C=C(\C)CO)[C@H]6C[C@H]6[C@]45C)[C@H]31)[C@H]1C[C@H]12`, in the data set on Plasmodium falciparum, the IC50 came to 111 nM.

With `CC1=C2CC3=C(C)[C@H]4C[C@H]4[C@]3(C)C[C@@H]2OC1=O`, the IC50 with Plasmodium falciparum is more than 25000 nM.

As to `C=C1[C@@H]2C[C@@H]2[C@]2(C)[C@@H]3CC4=C5[C@H](/C(=C(\C)C(=O)OC)C(=O)[C@H](O)[C@@]5(C)[C@@H]5C[C@H]45)[C@@]34OC(=O)C(C)=C4C[C@@H]12`, in the data set with Plasmodium falciparum, the half-inhibitory concentration (IC50) came to 1500 nM.

As for `CC1=C2C3=C4[C@](C)([C@@H]5C[C@@H]5[C@@]4(O)C[C@@H]4[C@]35OC(=O)C3=C5C[C@H]5[C@](O)(COC(=O)/C=C(\C)COC(=O)CCC(=O)OC3)[C@H]3C[C@H]3[C@]45C)[C@@H](O)[C@@]2(O)OC1=O`, in the data set on Plasmodium falciparum, the IC50 worked out at 7100 nM.

In the case of `COC(=O)/C(C)=C1\C(=O)[C@H](O)[C@]2(C)C3=C(C[C@@H]4[C@]5(OC(=O)C6=C5C[C@H]5[C@](O)(COC(=O)/C(C)=C/COC(=O)[C@@H](O)CC(=O)OC6)[C@H]6C[C@H]6[C@]45C)[C@H]31)[C@H]1C[C@H]12`, the concentration for half-maximal inhibition (IC50) came to 1740 nM with WI-38 and 13 nM in the data set on Plasmodium falciparum. In addition, the selectivity ratio in data set [1] turned out to be 134.

With `CC1=C2[C@H]3[C@@H]4C(=C[C@@H]5[C@]36OC(=O)C(CO)=C6C[C@H]3[C@](O)(COC(=O)/C=C(\C)CO)[C@H]6C[C@H]6[C@]53C)[C@H]3C[C@H]3[C@]4(C)[C@@H](O)[C@@]2(O)OC1=O`, the half-inhibitory concentration (IC50) in the data set with Plasmodium falciparum was found to be 9900 nM.

`CC(=O)OC[C@H]1[C@H]2C[C@H]2[C@]2(C)C=C3OC(=O)C(CO)=C3C[C@@H]12`: the IC50 with Plasmodium falciparum is more than 25000 nM.

With `COC(=O)/C(C)=C1\C(=O)[C@H](O)[C@]2(C)C3=C(C[C@@H]4[C@]5(OC(=O)C(COC(C)=O)=C5C[C@H]5[C@](O)(COC(=O)C=C(C)C)[C@H]6C[C@H]6[C@]45C)[C@H]31)[C@H]1C[C@H]12`, in the data set on Plasmodium falciparum, the half-inhibitory concentration (IC50) stood at 860 nM.

Consider `COC(=O)/C(C)=C1\C(=O)[C@H](O)[C@]2(C)C3=C(C[C@@H]4[C@]5(OC(=O)C(C)=C5C[C@H]5[C@H](COC(C)=O)[C@H]6C[C@H]6[C@]45C)[C@H]31)[C@H]1C[C@H]12`, for which the concentration for half-maximal inhibition (IC50) in the data set with Plasmodium falciparum was 1800 nM.

On to `COC(=O)/C(C)=C1\C(=O)[C@H](O)[C@]2(C)C3=C1[C@]14OC(=O)C5=C1C[C@H]1[C@](O)(COC(=O)/C=C(\C)COC(=O)CCC(=O)OC5)[C@H]5C[C@H]5[C@]1(C)[C@@H]4C[C@]3(OO)[C@H]1C[C@H]12`, for which, in the data set with Plasmodium falciparum, the concentration for half-maximal inhibition (IC50) was found to be 474 nM.

For the compound `C[C@@H]1CC[C@H]2[C@@H](C)C(=O)O[C@@H]3O[C@@]4(C)CC[C@@H]1[C@]32OO4` [ARTEMISININ], in the data set with Plasmodium falciparum, the concentration for half-maximal inhibition (IC50) worked out at 4 nM.

As to `CC1=C2C3=C4[C@](C)([C@@H]5C[C@@H]5[C@@]4(O)C[C@@H]4[C@]35OC(=O)C3=C5C[C@H]5[C@](O)(COC(=O)/C(C)=C/COC(=O)CCC(=O)OC3)[C@H]3C[C@H]3[C@]45C)[C@@H](O)[C@@]2(O)OC1=O` [CHLORAMULTILIDE C], the half-maximal inhibitory concentration (IC50) in the data set on Plasmodium falciparum is more than 25000 nM.

`C/C=C(\C)C(=O)OC[C@]1(O)[C@H]2C[C@H]2[C@]2(C)[C@@H]3C[C@@]4(O)C5=C(C6=C(C)C(=O)O[C@]6(O)[C@H](O)[C@@]5(C)[C@@H]5C[C@@H]54)[C@@]34OC(=O)C(CO)=C4C[C@@H]12` [CHLORAMULTILIDE D]: the IC50 with Plasmodium falciparum was more than 25000 nM.

As for `C/C=C(\C)C(=O)OC[C@]1(O)[C@H]2C[C@H]2[C@]2(C)[C@@H]3CC4=C5[C@H](/C(=C(\C)C(=O)OC)C(=O)[C@H](O)[C@@]5(C)[C@@H]5C[C@H]45)[C@@]34OC(=O)C(C)=C4C[C@@H]12` [SARCANDROLIDE A], the concentration for half-maximal inhibition (IC50) with Plasmodium falciparum amounted to 320 nM.

Regarding `COC(=O)/C(C)=C1\C(=O)[C@H](O)[C@]2(C)C3=C(C[C@@H]4[C@]5(OC(=O)C(CO)=C5C[C@H]5[C@](O)(COC(=O)/C(C)=C/CO)[C@H]6C[C@H]6[C@]45C)[C@H]31)[C@H]1C[C@H]12` [SARCANDROLIDE B], the 50% inhibitory concentration (IC50) with Plasmodium falciparum is 265 nM.

On to `C/C=C(\C)C(=O)OC[C@]1(O)[C@H]2C[C@H]2[C@]2(C)[C@@H]3C[C@@]4(O)C5=C(C6=C(C)C(=O)O[C@]6(O)[C@H](O)[C@@]5(C)[C@@H]5C[C@@H]54)[C@@]34OC(=O)C(COC(C)=O)=C4C[C@@H]12` [SARCANDROLIDE D], for which the IC50 in the data set with Plasmodium falciparum was more than 25000 nM.

For `C/C=C(\C)C(=O)OC[C@]1(O)[C@H]2C[C@H]2[C@]2(C)[C@@H]3C[C@@]4(O)C5=C(/C(=C(\C)C(=O)OC)C(=O)[C@H](O)[C@@]5(C)[C@@H]5C[C@@H]54)[C@@]34OC(=O)C(COC(C)=O)=C4C[C@@H]12` [SARCANDROLIDE E], the 50% inhibitory concentration (IC50) in the data set on Plasmodium falciparum is more than 25000 nM.
